Measurements collected from several papers.
Protocols differ between the studies behind these lines.
SLC22A1: Solute carrier family 22 member 1 (SLC22A1, Homo sapiens, UniProt O15245)

CC(=O)OC[C@@]1(C)[C@H]2CC[C@@H]3CN(CC(C)C)[C@@H](C4=CCOC4=O)C[C@H]3[C@]2(C)CC[C@H]1OC(C)=O  cell death (MRC5; cell growth or viability, ATP luminescence; 25 µM, 72 h): 20.7%
COc1cc(OC)c2c(=O)cc(-c3ccc(Br)cc3)oc2c1-c1c(OC)cc(OC)c2c(=O)cc(-c3ccc(Br)cc3)oc12  CC50 (HS27; cell growth or viability, MTT; 24 h): > 200 µM
CN(C(=O)n1cnc(-c2ccc[n+]([O-])c2)c1)C1CCCCC1  inhibition (SLC22A1; transporter uptake, inhibitor; CHO; 1 µg/mL): 13%
C[C@@]12COCO[C@@H]1CC[C@]1(C)[C@@H]2CC[C@@H]2CN(Cc3ccc(F)cc3)[C@@H](C3=CCOC3=O)C[C@H]21  cell death (MRC5; cell growth or viability, ATP luminescence; 25 µM, 72 h): -4.3%
COc1cc(C)c(-c2c(C)cc(OC)c3c(=O)cc(-c4ccccc4Br)oc23)c2oc(-c3ccccc3Br)cc(=O)c12  CC50 (HS27; cell growth or viability, MTT; 24 h): > 200 µM
O=C(O)CSc1nnc(Br)n1-c1ccc(C2CC2)c2ccccc12  inhibition (SLC22A1; transporter uptake, inhibitor; MDCK-II; 3 µM, 5 min): 36%
C=CCn1c(=O)c2cnc(Nc3ccc(N4CCN(C)CC4)cc3)nc2n1-c1cccc(C(C)(C)O)n1  concentration (human, plasma; oral, 200 mg, 8 h, single dose): 300 nM
CCCCOC(=O)N1CCN(C(=O)[C@H](CP(=O)(O)O)NC(=O)c2cc(N3CC[C@H](OC)C3)nc(-c3ccccc3)n2)CC1  concentration (human, plasma; subcutaneous, 16 mg, 24 h, single dose): 2.1 ng/mL
COc1cc(OC)c2c(=O)cc(-c3cccc(Br)c3)oc2c1  CC50 (HS27; cell growth or viability, MTT; 24 h): 128 µM
Oc1c(-n2ccnn2)cnn1-c1cc(N2CCOCC2)ncn1  bioavailability (female monkey, plasma; oral, 1 mg/kg): 61%
C=C[C@H]1C[N@@]2CC[C@H]1C[C@@H]2[C@@H](O)c1ccnc2ccc(OC)cc12  inhibition (SLC22A1; transporter uptake, inhibitor; MDCK-II; 100 µM, 5 min): 77%
COc1ccc(CN2C[C@H]3CC[C@@H]4[C@](C)(COC(C)=O)[C@H](OC(C)=O)CC[C@@]4(C)[C@@H]3C[C@@H]2C2=CCOC2=O)cc1  cell death (MRC5; cell growth or viability, ATP luminescence; 25 µM, 72 h): 56.4%
